What was measured:
[1] = Tmax in CD-1 mouse at 1 mg/kg, iv administered as single dose measured up to 24 hrs; assay type: ADME, organism-based; conditions: in vivo
Procedure, shortened: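 Male CD-1 mice, 6–8 weeks old, single tail-vein dose in 3% NMP/45% PEG300/12% ethanol/40% sterile water. Retro-orbital plasma (K3EDTA) taken at 0.083, 0.25, 0.5, 1, 2, 4, 8 and 24 h, n=3/timepoint, analysed by HPLC/MS/MS. Non-compartmental analysis (Model 201, uniform weighting); Tmax read directly from the data.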

[2] = Half life in CD-1 mouse at 1 mg/kg, iv administered as single dose measured up to 24 hrs; assay type: ADME, organism-based; conditions: CD-1, mouse, in vivo
Procedure, shortened: (§1)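 Male CD-1 mice, 6–8 weeks old, single dose by tail vein (1 mg/kg, 3% NMP/45% PEG300/12% ethanol/40% water) or oral gavage (5 mg/kg, 5% NMP/95% PEG300). Retro-orbital plasma sampled 0.083 (iv only) to 24 h, n=3/timepoint, and analysed by HPLC/MS/MS. Non-compartmental analysis. Half-life taken from the terminal phase using ≥3 non-zero points after Tmax.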

[3] = AUClast in CD-1 mouse at 1 mg/kg, iv administered as single dose measured up to 24 hrs; assay type: ADME, organism-based; design: route intravenous, dose 1 mg/kg, time <=24; conditions: in vivo; procedure, shortened: as §1
[4] = AUClast in CD-1 mouse at 5 mg/kg, po administered as single dose measured up to 24 hrs; assay type: ADME, organism-based; design: route oral, dose 5 mg/kg, time <=24; conditions: in vivo; procedure, shortened: as §1
[5] = Oral bioavailability in CD-1 mouse at 5 mg/kg administered as single dose measured up to 24 hrs; assay type: ADME, organism-based; conditions: in vivo
Procedure, shortened: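 CD-1 mouse PK after single iv (1 mg/kg) and oral gavage (5 mg/kg) dosing, with plasma sampled to 24 h (n=3/timepoint) and measured by HPLC/MS/MS. F(%) = (AUC0-inf po × Dose iv)/(AUC0-inf iv × Dose po) × 100.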

[6] = test system: Mus musculus; test: In vivo modulation of gamma secretase in po dosed transgenic J20 mouse overexpressing human APP assessed as reduction in plasma amyloid beta42 level administered via gavage for 3 consecutive days and measured after 4 hrs post last dose on day 3 by meso scale discovery; assay type: functional, organism-based; conditions: dose mg/kg 25-100, time 3.0 day
Procedure, shortened: (§2)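 Female J20 mice, 5–6 months old (n=5/dose), dosed orally at 25, 50 or 100 mg/kg or with vehicle (5% NMP/95% PEG300) for 3 consecutive days. Plasma was taken 4 h after the final dose. Aβ38/40/42 measured by Meso Scale multiplex immunoassay, with % reduction relative to vehicle. Mean ± SEM, ANOVA.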

[7] = test system: Mus musculus; test: In vivo modulation of gamma secretase in po dosed transgenic J20 mouse overexpressing human APP assessed as reduction in plasma amyloid beta40 level administered via gavage for 3 consecutive days and measured after 4 hrs post last dose on day 3 by meso scale discovery; assay type: functional, organism-based; conditions: dose mg/kg 25-100, time 3.0 day; procedure, shortened: as §2
[8] = (§3) In vivo modulation of gamma secretase transgenic Tg2576 mouse overexpressing human APP harboring K595N/M596L Swedish double mutant assessed as reduction in plasma amyloid beta38 level at 50 mg/kg, po administered via gavage for 14 consecutive days and measured after 4 hrs post last dose on day 14 by meso scale discovery relative to control; assay type: functional; design: scale not given: the % may be the effect or the level left; conditions: time 14 day
Procedure, shortened: (§4)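 Female Tg2576 mice, 5–6 months old (n=12/dose), gavaged daily for 14 days with 50 mg/kg or vehicle (5% NMP/95% PEG300). Plasma and brain taken 4 h after the last dose. Aβ38/40/42 quantified by Meso Scale multiplex assay, with % reduction versus vehicle. Mean ± SEM, ANOVA.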

[9] = as §3, with “beta40” for “beta38”; assay type: functional; design: scale not given: the % may be the effect or the level left; conditions: time 14 day; procedure, shortened: as §4
[10] = as §3, with “beta42” for “beta38”; assay type: functional; design: scale not given: the % may be the effect or the level left; conditions: time 14 day; procedure, shortened: as §4
[11] = Drug level in plasma of transgenic Tg2576 mouse overexpressing human APP harboring K595N/M596L Swedish double mutant at 50 mg/kg, po administered via gavage for 14 consecutive days and measured after 4 hrs post last dose on day 14 by HPLC-MS/MS analysis; assay type: ADME, organism-based; conditions: time 14 day
Procedure, shortened: (§5)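 Female Tg2576 mice, 5–6 months old, gavaged with 50 mg/kg daily for 14 days (vehicle 5% NMP/95% PEG300), n=12/dose. Plasma and brain collected 4 h after the last dose and analysed by LC-MS/MS. LLOQ was 1 ng/mL in plasma and 5 ng/g in brain.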

[12] = Drug level in brain of transgenic Tg2576 mouse overexpressing human APP harboring K595N/M596L Swedish double mutant at 50 mg/kg, po administered via gavage for 14 consecutive days and measured after 4 hrs post last dose on day 14 by HPLC-MS/MS analysis; assay type: ADME, organism-based; conditions: time 14 day, read-out: Ct; procedure, shortened: as §5
[13] = Ratio of drug level in brain to plasma of transgenic Tg2576 mouse overexpressing human APP harboring K595N/M596L Swedish double mutant at 50 mg/kg, po administered via gavage for 14 consecutive days and measured after 4 hrs post last dose on day 14 by HPLC-MS/MS analysis; assay type: ADME, organism-based; conditions: 336 h, time 14 day
Procedure, shortened: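 Female Tg2576 mice, 5–6 months old (n=12/dose), given 50 mg/kg by oral gavage daily for 14 days in 5% NMP/95% PEG300. Sacrificed 4 h after the day-14 dose. Plasma and brain drug levels measured by LC-MS/MS (LLOQ 1 ng/mL plasma, 5 ng/g brain). Ratio = brain/plasma.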

[14] = as §3, with “brain” for “plasma”; assay type: functional; design: scale not given: the % may be the effect or the level left; conditions: time 14 day; procedure, shortened: as §4
[15] = as §3, with “brain” for “plasma”, “beta40” for “beta38”; assay type: functional; design: scale not given: the % may be the effect or the level left; conditions: time 14 day; procedure, shortened: as §4
[16] = as §3, with “brain” for “plasma”, “beta42” for “beta38”; assay type: functional; design: scale not given: the % may be the effect or the level left; conditions: time 14 day
Procedure, shortened: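 Female Tg2576 mice, 5–6 months old (n=12/dose), dosed daily by oral gavage for 14 days with vehicle (5% NMP/95% PEG300) or 50 mg/kg test article. Killed 4 h post final dose; brain and plasma Aβ38/40/42 measured by Meso Scale multiplex (SECTOR Imager 6000). Percent reduction versus vehicle; mean ± SEM, ANOVA.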

[17] = Drug metabolism in CD-1 mouse liver; assay type: ADME, tissue-based; conditions: read-out: Drug metabolism
Procedure, shortened: (§6)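 Test compound at 1 μM incubated 30 min with human, rat or mouse liver microsomes (1 mg/mL); parent remaining expressed as %.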

[18] = Metabolic stability in mouse liver microsomes assessed as parent compound remaining at 1 uM incubated for 30 mins; assay type: ADME, Microsome; conditions: 0.5 h; procedure, shortened: as §6
[19] = molecular target: Cytochrome P450 3A4 (Homo sapiens, UniProt P08684); test: Inhibition of recombinant CYP3A4 (unknown origin) by fluorescence-based assay; assay type: ADME
[20] = molecular target: Voltage-gated inwardly rectifying potassium channel KCNH2 (Homo sapiens, UniProt Q12809); test: Inhibition of human ERG expressed in HEK293 cells by patch clamp assay; assay type: cell-based
[21] = Efflux ratio of apparent permeability from basolateral to apical membrane over apical to basolateral membrane in MDCK-MDR1 cells; assay type: ADME, cell-based, Canis lupus familiaris; conditions: dog
Procedure, shortened: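 Calculated as B-A/A-B apparent permeability ratio across MDR1-MDCK cell monolayers; A-B permeability expressed as ×10⁻⁶ cm/s.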

Cytochrome P450 3A4, sequence (P08684 whole entry): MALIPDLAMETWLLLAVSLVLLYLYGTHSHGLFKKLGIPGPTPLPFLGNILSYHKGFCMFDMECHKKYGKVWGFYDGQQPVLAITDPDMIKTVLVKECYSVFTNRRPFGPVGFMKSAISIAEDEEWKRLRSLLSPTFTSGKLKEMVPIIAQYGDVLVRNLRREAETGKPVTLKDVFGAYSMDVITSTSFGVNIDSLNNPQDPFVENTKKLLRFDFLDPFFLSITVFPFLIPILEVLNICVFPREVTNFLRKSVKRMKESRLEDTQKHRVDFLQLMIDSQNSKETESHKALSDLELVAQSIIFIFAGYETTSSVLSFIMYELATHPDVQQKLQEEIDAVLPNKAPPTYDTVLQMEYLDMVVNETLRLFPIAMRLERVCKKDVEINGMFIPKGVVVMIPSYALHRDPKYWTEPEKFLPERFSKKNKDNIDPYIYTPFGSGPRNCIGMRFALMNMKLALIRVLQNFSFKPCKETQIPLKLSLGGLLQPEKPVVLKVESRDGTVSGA
Voltage-gated inwardly rectifying potassium channel KCNH2, sequence (Q12809 whole entry): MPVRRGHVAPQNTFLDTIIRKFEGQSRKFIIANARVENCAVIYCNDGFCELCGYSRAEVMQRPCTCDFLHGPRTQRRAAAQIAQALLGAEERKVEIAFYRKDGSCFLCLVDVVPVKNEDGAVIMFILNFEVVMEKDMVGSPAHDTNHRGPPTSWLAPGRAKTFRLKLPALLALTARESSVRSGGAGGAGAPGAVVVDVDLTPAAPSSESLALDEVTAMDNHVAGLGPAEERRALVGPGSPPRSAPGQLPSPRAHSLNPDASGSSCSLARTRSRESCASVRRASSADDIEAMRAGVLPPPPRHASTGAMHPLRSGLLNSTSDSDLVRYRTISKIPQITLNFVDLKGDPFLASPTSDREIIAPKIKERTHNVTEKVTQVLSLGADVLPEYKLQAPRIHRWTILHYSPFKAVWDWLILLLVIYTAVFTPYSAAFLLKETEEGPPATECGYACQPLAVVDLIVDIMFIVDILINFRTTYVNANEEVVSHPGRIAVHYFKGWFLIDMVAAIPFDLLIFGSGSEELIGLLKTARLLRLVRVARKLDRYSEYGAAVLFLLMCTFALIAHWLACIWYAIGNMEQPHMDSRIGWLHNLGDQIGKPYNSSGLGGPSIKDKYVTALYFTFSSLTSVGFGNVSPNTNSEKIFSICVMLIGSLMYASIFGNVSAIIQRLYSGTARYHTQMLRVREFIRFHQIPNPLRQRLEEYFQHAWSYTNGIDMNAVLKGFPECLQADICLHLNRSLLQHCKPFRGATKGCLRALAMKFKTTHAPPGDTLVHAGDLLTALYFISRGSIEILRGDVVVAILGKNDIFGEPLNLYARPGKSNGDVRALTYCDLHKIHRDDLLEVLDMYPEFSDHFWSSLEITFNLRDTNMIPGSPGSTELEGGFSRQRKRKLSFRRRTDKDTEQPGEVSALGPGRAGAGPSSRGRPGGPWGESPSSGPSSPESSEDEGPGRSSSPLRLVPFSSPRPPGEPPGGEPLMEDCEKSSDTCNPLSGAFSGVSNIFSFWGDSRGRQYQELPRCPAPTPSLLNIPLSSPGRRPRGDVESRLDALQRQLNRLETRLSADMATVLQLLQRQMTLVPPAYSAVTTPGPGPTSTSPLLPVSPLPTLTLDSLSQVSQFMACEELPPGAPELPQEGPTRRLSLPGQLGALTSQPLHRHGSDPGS

## CCn1nc2c(c1Nc1nc(-c3ccc(-n4cnc(C)c4)c(OC)n3)cs1)CCC2
[1]
  Tmax: 4.98 min
[2]
  half-life: 42 min
[3]
  AUClast: 376 ng·h/mL
[4]
  AUClast: 1205 ng·h/mL
[5]
  F: 66%
[6]
  Activity: Dose-dependent effect
[7]
  Activity: Dose-dependent effect
[8]
  Activity: 111%
[9]
  Activity: 24%
[10]
  Activity: 52%
[11]
  concentration at 336 h: 1130 ng/mL
[12]
  concentration at 336 h: 425 ng/g
[13]
  BPR: 0.374
[14]
  Activity: 0%
[15]
  Activity: 1%
[16]
  Activity: 23%

## COc1nc(-c2csc(Nc3c4c(nn3CCF)CCCC4)n2)ccc1-n1cnc(C)c1
[17]
  metabolised: 60%
[18]
  Stabilty: 100%
[19]
  IC50: 1 µM
[20]
  IC50: 11.4 µM
[1]
  Tmax: 4.98 min
[21]
  Ratio: 1.9

Reference: ChEMBL document CHEMBL4699542, “Design and synthesis of novel methoxypyridine-derived gamma-secretase modulators” (Bioorg Med Chem, 2020)
